Assay outcomes as filed in PubChem BioAssay.
Rows were chosen to be rich in hits. Some 1.5% of all compounds tested hit in one or more screens of this group.
EP2 modulator: EP2 receptor (human) modulation; EP2-expressing cells, cAMP HTRF FRET, PGE2 co-stimulation; induction, % at 25 µM; hit rate 0.83% among 260,000; P43116;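 active means compounds whose cAMP rise, as percent of the full-agonist control response, exceeds 60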;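 further: rat C6 glioma line stably carrying human EP2 under a CMV promoter; the protocol text gives 20 µM as final concentration; 100% = response of wells given 1 µM PGE2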
Target sequence (P43116 whole entry, looked up): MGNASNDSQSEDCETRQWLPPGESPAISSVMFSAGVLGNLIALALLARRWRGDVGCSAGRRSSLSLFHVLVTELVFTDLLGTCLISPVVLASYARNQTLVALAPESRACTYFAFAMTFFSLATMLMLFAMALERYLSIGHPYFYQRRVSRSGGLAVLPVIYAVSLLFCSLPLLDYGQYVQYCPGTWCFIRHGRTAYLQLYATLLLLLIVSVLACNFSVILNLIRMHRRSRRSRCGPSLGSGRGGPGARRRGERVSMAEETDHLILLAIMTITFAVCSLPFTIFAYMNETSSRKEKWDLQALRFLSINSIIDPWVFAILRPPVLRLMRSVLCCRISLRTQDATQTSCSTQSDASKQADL
EP2 antag: inhibitors of human EP2 prostaglandin E2 receptor; hit rate 0.52% among 260,000; C6 glioma cells expressing human EP2, cAMP TR-FRET; cells stimulated with saturating PGE2; P43116; inhibition, % at 25 µM; AID 1422;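 active means percent inhibition above 40 after rounding to a whole number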;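 further: rat C6 glioma host cells with rolipram phosphodiesterase inhibitor present; the protocol text gives 20 µM as final concentration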
ABCG2 inh: blocks JC-1 efflux by human ABCG2 transporter; hit rate 0.1% among 190,000; Q9UNQ0; AID 1325; inhibition, % at 6.6 µM; IgMXP3 cells, flow cytometry;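 active means inhibition above 80%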;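 further: 0% = DMSO and 100% = nicardipine control wells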
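test system = two drug-resistant human cell lines, ABCG2 and ABCB1 | amount = 3 million cells/mL final, two lines in 1:1 ratio | reagent = JC-1 transporter substrate | doses = one concentration, 6.6 µM final | incubation = 10 min at 25 °C | signal = flow cytometric JC-1 green MFI at 530 nm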
ABCB1 block: inhibitors of human ABCB1 transporter, ABCG2 counter-screen; CCRF-Adr cells, JC-1 efflux, flow cytometry; inhibition, % at 6.6 µM; hit rate 0.067% among 190,000; AID 1326; in the data active means inhibition above about 40%;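 further: 0% = vehicle and 100% = reference inhibitor; higher value means more JC-1 retained so stronger ABCB1 efflux block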
RBBP9 inhibitor: human RBBP9 hydrolase inhibition; O75884; recombinant RBBP9, FP-Rh probe fluorescence polarization; inhibition, % at 7.94 µM; hit rate 0.2% among 220,000;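 active means inhibition above the campaign mean of all tested compounds plus 3 SD, cut at about 14% in these data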;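 further: plate controls were DMSO wells with RBBP9 for no effect and wells lacking RBBP9 protein for full effect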
Target sequence (O75884 whole entry, looked up): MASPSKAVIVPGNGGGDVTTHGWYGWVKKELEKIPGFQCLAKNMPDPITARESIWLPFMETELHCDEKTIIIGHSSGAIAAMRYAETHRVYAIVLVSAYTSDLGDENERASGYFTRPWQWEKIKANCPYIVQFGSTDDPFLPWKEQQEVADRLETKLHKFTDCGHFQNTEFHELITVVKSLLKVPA
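Measured by – fluorescence polarization · Test system – RBBP9 protein · Input – 2.5 µM RBBP9 dispensing solution, before mixing · Measure – percent inhibition from mP, scaled between DMSO and no-protein wells · Benchmarks – DMSO-treated enzyme wells and wells lacking RBBP9 · Times – preincubation 30 min plus labeling 45 min at 25 °C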
EP2 confirm: human EP2 receptor cAMP induction, negative in counter-screens. hit rate 47% among 1,300. calls only at 20 µM (by protocol). shares compounds with EP2 modulator. C6 glioma EP2 cells, cAMP HTRF induction; plus low (about EC15) PGE2 agonist;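 active means cAMP induction above 50% in the main assay while under 30% in all four parallel counter assays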;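 further: rat C6 glioma cells stably expressing human EP2 receptor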
An asterisk follows results filed as active; i = inactive; / = not tested or not shown; + = active, no number; ! = not confirmed by another sample.

SMILES | EP2 modulator | EP2 antag | ABCG2 inh | ABCB1 block | RBBP9 inhibitor | EP2 confirm
O=S1(=O)N=C(Nc2ccc(O)cc2)c2ccccc21 | 2 | 4 | 1 | 0 | -7 | /
Cc1cc(C)n2[nH]c(=O)c(N=Nc3ccccc3)c2n1 | 7 | 10 | 2 | 0 | -1 | /
Cc1cc(NS(=O)(=O)c2ccc(NC(=S)NC(=O)/C=C/c3ccccc3)cc2)no1 | -132 | 33 | / | / | / | /
Cc1cccc(-n2c(=S)[nH]c3c(oc4ccccc43)c2=O)c1 | 71* | 13 | 0 | 0 | -12 | i
COc1cc(C)c(CNC(=O)c2cc(-c3c(C)nn(C)c3C)n[nH]2)cc1C(C)C | -55 | 5 | / | / | / | /
Cc1ccc(N(CC(=O)NC2CCCC2)C(=O)CCC(=O)Nc2nccs2)cc1 | 13 | 9 | / | / | / | /
COc1ccc(Cn2cnc3c(N)c(C)c(C)cc32)cc1 | 2 | 6 | 1 | 0 | -4 | /
CCCCc1c(C)nc2ccc(Br)cc2c1SCCC#N | 56 | 12 | 73 | 2 | -10 | /
Cc1nc2c(c(C)nn2-c2ccccc2)c(C)c1Cl | 77* | 7 | -1 | -2 | -7 | i
Cc1cc(C)n(-c2cc(Nc3ccccc3C)nc(C)n2)n1 | 19 | 7 | / | / | / | /
CC(C)(C)C1CCc2c(sc3ncn4c(SCC(=O)N5CCCC5)nnc4c23)C1 (configuration not stated) | 20 | 14 | / | / | / | /
CCOC(=O)C1=C(N)N2C(=O)C(C)SC2=C(C(=O)OCC)C1c1ccc(O)cc1 (configuration not stated) | 11 | 8 | / | / | 7 | /
C[C@]12CC[C@@H]3c4ccc(O)cc4CC[C@H]3[C@@H]1CCC2=O | -52 | 15 | 11 | -1 | -3 | /
COc1ccc(-n2c(CCc3ccccc3)nnc2SCC(=O)c2ccccc2)cc1 | 52 | 15 | 5 | 3 | -3 | i
CCOC(Cn1c(SCc2cc(C(C)=O)ccc2OC)nc2ccccc2c1=O)OCC | 19 | 30 | 8 | 3 | 4 | /
CSc1nc(N2CCOCC2)c2sccc2n1 | 6 | 5 | 0 | -1 | -5 | /
CCOC(=O)c1c(C=O)c(C)n(Cc2ccc(C)cc2)c1C | 86* | 8 | 6 | 1 | -10 | i
CCC(C(=O)Nc1ccccc1-c1ccccc1)c1ccccc1 (configuration not stated) | 44 | 7 | 6 | 1 | -1 | /
CC(C)NC(=O)NC(=O)CSc1nnc(COc2ccccc2F)n1C(C)C1CC2CCC1C2 (configuration not stated) | 57 | 6 | -5 | -3 | -7 | i
CCc1cc(-c2[nH]ncc2-c2ccc3c(c2)OCO3)c(O)cc1O | 28 | / | 2 | 0 | -4 | i
CC(C)c1nc(NN)c2c3c(sc2n1)CCCC3 | -34 | 10 | / | / | / | /
CCOc1ccccc1COC(=O)c1cccc(-n2cnnn2)c1 | 71* | 6 | 3 | 0 | -2 | i
O=C(NCc1ccco1)C(c1cccs1)N(C(=O)Cc1cccs1)c1ccccc1 (configuration not stated) | 83* | 9 | 1 | 0 | 2 | i
NC(=O)CSc1nnc(-c2cccc(S(=O)(=O)N3CCOCC3)c2)n1C1CCCCCC1 | 81* | 11 | 0 | 0 | 8 | i
Cn1cccc1/C=C1\CC(C(C)(C)C)C/C(=C\c2cccn2C)C1=O (configuration not stated) | 71* | 4 | 21 | 14 | 3 | +
SMILES | EP2 modulator | EP2 antag | ABCG2 inh | ABCB1 block | RBBP9 inhibitor | EP2 confirm
COc1ccc(C)cc1N(C(=O)c1ccccc1)c1nc2ccccc2s1 | 34 | 3 | 21 | 5 | -7 | /
CC(=O)NC1(c2ccccc2F)CCN(CC(=O)N2CCc3ccccc32)CC1 | 11 | / | / | / | / | /
CCOc1ccc(N=Nc2c(=O)[nH]n3c(=O)c4c([nH]c23)CCCC4)cc1 | 6 | 10 | 0 | 0 | 0 | /
O=C(CSc1nnc(Cc2ccccc2)n1Cc1ccco1)NC12CC3CC(CC(C3)C1)C2 | 63* | -3 | 8 | 7 | -7 | i
Cc1cccc(Cn2c(NC3CCCC3)nc3c2c(=O)[nH]c(=O)n3C)c1 | -13 | 14 | / | / | / | /
CCOC(=O)c1c(NC(=O)c2cccs2)sc(C)c1CC | 59 | 9 | 4 | 0 | -4 | i
S=c1[nH]nc(Cc2ccccc2)n1Cc1ccco1 | 53 | -1 | 0 | 0 | -3 | i
CC(C)(C)C1CCc2onc(C(=O)Nc3cccnc3)c2C1 (configuration not stated) | 52 | 3 | 6 | 1 | -3 | i
CCCSc1nc2sc3c(c2c(=O)n1CC)CCCC3 | -9 | 9 | / | / | / | /
CC(C)(C)NC(=O)CSc1nc(C2CCCCC2)nc2ccccc12 | -36 | 0 | / | / | / | /
COc1ccc(-c2cc(C(F)(F)F)nc(NC3CCCC3)n2)cc1OC | 68* | 8 | 5 | 0 | -10 | i
CCC(C)(C(=O)NC1CCCCC1)N(C(=O)c1ccccn1)c1ccccc1 (configuration not stated) | -2 | 6 | 1 | 1 | -4 | /
O=C(CC1CCCCC1)N1CCN(c2ccccc2F)CC1 | -29 | 11 | / | / | / | /
CCOC(=O)c1c(N)sc2c1CCC(CC)C2 (configuration not stated) | 66* | 11 | -1 | 0 | -2 | i
O=C1C2C3c4ccccc4C(c4ccccc43)[C@@H]2c2nc3ccccc3n21 (some centres not stated) | 75* | 11 | 4 | 1 | 2 | +
COc1cccc2[nH]c3c(N4CCCCC4)ncnc3c12 | 94* | 4 | 17 | 0 | 6 | +
CSc1nnc(CSCc2ccc(Cl)cc2Cl)n1-c1ccccc1 | 61* | 5 | 0 | 0 | -3 | +
CCn1c(=S)[nH]c2c(c1=O)C(C)(C)Cc1ccccc1-2 | 66* | 21 | 17 | 2 | 1 | i
CCc1c(C)sc2nc(C)nc(SCC(=O)Nc3c(C)cc(C)cc3C)c12 | 6 | 9 | / | / | / | /
CCOC(=O)c1c(-c2ccc(C)cc2)csc1NC(=O)CCN1CC(C)OC(C)C1 (configuration not stated) | 86* | 6 | 18 | 3 | -3 | +
CCOc1ccc(NC(=O)CSc2nnc(-c3ccc(S(=O)(=O)N4CCCC4)cc3)o2)cc1 | 7 | 12 | / | / | / | /
CCOC(=O)c1sc(NC(=O)CN2C(=O)c3cccc4cccc(c34)C2=O)nc1C | 66* | -3 | -1 | 0 | -2 | i
CCCOc1ccc(C(=O)Nc2sc3c(c2C#N)CCCCC3)cc1 | 0 | 16 | / | / | / | /
CCOC(=O)c1c(C=O)c(C)n(Cc2ccccc2Cl)c1C | 72* | 4 | 1 | 0 | -2 | i
CCOC(=O)C1=C(C)NC(=S)N(C(C)=O)C1c1ccc(Cl)cc1 (configuration not stated) | -72 | 11 | -3 | 0 | -13 | /
O=C1c2ccccc2OC2(C=Cc3ccccc3O2)N1Cc1ccccc1 (configuration not stated) | 76* | / | 3 | 1 | 0 | +
Cc1ccccc1NC(=O)Cc1cccs1 | -32 | 8 | / | / | / | /
